Active and inactive are the calls of the source. The calls are words filed in the database; no cut-off is given here. Numbered stars: 1 amine (or outer) side, 2 acyl side, 3 side chain; on linkers, the order of the positions; unused ones are H or OH. Bridge positions count the residues as written; N and C are the ends. Square brackets hold non-standard residues; d marks the D form. Peptide text beside a SMILES is read from it. Trimesoyl = O=C(c1cc(C(=O)[*:2])cc(C(=O)[*:3])c1)[*:1]; d2Nal = N[C@H](Cc1ccc2ccccc2c1)C(=O)O; Phg = N[C@H](C(=O)O)c1ccccc1; Orn = NCCC[C@H](N)C(=O)O; Dap = NC[C@H](N)C(=O)O
What was measured:
[1] = target: T1, Purine nucleoside phosphorylase (Homo sapiens) (UniProt P00491); assay: Binding affinity to purine nucleoside phosphorylase (unknown origin)
T1 sequence (whole entry): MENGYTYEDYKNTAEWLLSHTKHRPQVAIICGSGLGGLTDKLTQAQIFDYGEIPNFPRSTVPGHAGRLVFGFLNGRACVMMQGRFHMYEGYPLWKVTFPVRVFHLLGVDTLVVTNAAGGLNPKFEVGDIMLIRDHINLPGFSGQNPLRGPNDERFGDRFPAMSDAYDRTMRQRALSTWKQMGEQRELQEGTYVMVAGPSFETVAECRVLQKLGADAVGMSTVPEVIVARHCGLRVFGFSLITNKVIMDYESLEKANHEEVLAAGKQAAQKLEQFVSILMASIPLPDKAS
In short: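 Fluorescein-labeled peptide (100 nM) incubated 1 h at RT with varying concentrations of control protein (BSA, GST-RBD, PNP, PTP1B or MDM2). KD derived from fluorescence polarization titration curves.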

[2] = Drug distribution in human HeLa cells assessed as diffuse fluorescence throughout the entire cell volume at 5 uM incubated for 2 hrs by live-cell confocal microscopy; format: ADME, cell-based
In short: (§1)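 HeLa, H358 or A549 cells treated with 5 μM fluorescein-labeled peptide for 2 h, then imaged by live-cell confocal microscopy for intracellular fluorescence pattern.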

[3] = Drug distribution in human NCI-H358 cells assessed as diffuse fluorescence throughout the entire cell volume at 5 uM incubated for 2 hrs by live-cell confocal microscopy; format: ADME, cell-based; conditions: nci-h358, 2 h; in short: as §1
[4] = Drug distribution in human NCI-H358 cells assessed as fluorescent puncta in cytoplasmic region at 5 uM incubated for 2 hrs by live-cell confocal microscopy; format: ADME, cell-based; conditions: nci-h358, 2 h; in short: as §1
[5] = Drug distribution in human A549 cells assessed as fluorescent puncta in cytoplasmic region at 5 uM incubated for 2 hrs by live-cell confocal microscopy; format: ADME, cell-based; conditions: a549, 2 h; in short: as §1
[6] = tested on: NIH3T3; assay: Cytotoxicity against mouse NIH3T3 cells incubated for 96 hrs by CellTiter-Glo2 assay; format: cell-based; conditions: NIH3T3, 96 h
In short: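 Cells plated at 5,000/well, grown overnight, then exposed to serially diluted peptide (0–40 μM) in medium with 10% FBS for 96 h at 37 °C, 5% CO2. Viability read by CellTiter-Glo 2.0 luminescence after 15 min at RT.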

[7] = tested on: NCI-H358; assay: Induction of apoptosis in human NCI-H358 cells assessed as early apoptotic cells at 1 uM incubated for 24 hrs by Alexa Fluor 488 annexin V/propidium iodide staining based assay (reference value: 3.05%); format: functional
[8] = tested on: NCI-H358; assay: Induction of apoptosis in human NCI-H358 cells assessed as necrotic cells at 1 uM incubated for 24 hrs by Alexa Fluor 488 annexin V/propidium iodide staining based assay (reference value: 0.699%); format: functional
[9] = tested on: NCI-H358; assay: Induction of apoptosis in human NCI-H358 cells assessed as early apoptotic cells at 5 uM incubated for 24 hrs by Alexa Fluor 488 annexin V/propidium iodide staining based assay (reference value: 3.05%); format: functional
[10] = tested on: NCI-H358; assay: Induction of apoptosis in human NCI-H358 cells assessed as late apoptotic cells at 5 uM incubated for 24 hrs by Alexa Fluor 488 annexin V/propidium iodide staining based assay (reference value: […]); format: functional
[11] = tested on: NCI-H358; assay: Induction of membrane disruption in human H358 cells assessed as LDH release up to 20 uM incubated for 45 mins by absorbance method; format: functional, cell-based; conditions: dose microM <=20, time […]
[12] = tested on: NCI-H358; assay: Antitumor activity against human NCI-H358 cells xenografted in mouse assessed as suppression of tumor growth at 5 mg/kg, iv administered for 9 days measured every other day; format: functional, organism-based; conditions: time 9.0 day
In short: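 H358 xenograft in mice; peptide given daily at 5 mg/kg i.v. for 9 days, with tumor growth followed over that period.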

[13] = tested on: A549; assay: Antitumor activity against human A549 cells xenografted in mouse assessed as reduction in ERK phosphorylation at 1 to 5 mg/kg, iv administered for 9 days measured every other day by immunohistochemical staining method; format: functional, organism-based; conditions: dose 1-5 mg/kg, time 9.0 day

Activity [1]: inactive | Drug uptake [2]: Active | Drug uptake [3]: Active | Drug uptake [4]: Active | Drug uptake [5]: Active
SMILES: C[C@@H](NC(=O)[C@H](Cc1ccccc1)NC(=O)[C@@H](CCCNC(=N)N)NC(=O)[C@H](CCCN)NC(=O)[C@@H]1CNC(=O)c2cc3cc(c2)C(=O)N[C@H](Cc2ccc4ccccc4c2)C(=O)N[C@@H](CO)C(=O)N[C@@H](CC(N)=O)C(=O)N[C@H](Cc2ccc4ccccc4c2)C(=O)N[C@@H](c2ccccc2)C(=O)N[C@@H](CCCCNC3=O)C(=O)N[C@H](Cc2ccccc2)C(=O)N[C@@H](CCC(N)=O)C(=O)N[C@H](CCCNC(=N)N)C(=O)N[C@@H](CCCNC(=N)N)C(=O)N1)C(N)=O ([d2Nal]SN[d2Nal][Phg]K[dF]Q[dR]R[Dap][Orn][dR]F[dA]-NH2; linker N-6-11 via Trimesoyl)
EC50 [6]: ≥ 20 µM | Activity [7]: 3.13% | Activity [8]: 0.226% | Activity [9]: 14.7% | Activity [10]: 29.1% | Activity [11]: inactive | Activity [12]: Active | Activity [13]: Active

— ChEMBL document CHEMBL4842360, “Discovery of a Bicyclic Peptidyl Pan-Ras Inhibitor” (J Med Chem, 2021)
